Measured values published in ChEMBL document CHEMBL3098043, “New insights into molecular recognition of 1,1-bisphosphonic acids by farnesyl diphosphate synthase” (Bioorg Med Chem, 2014).
Each block holds one compound with its values, some of them ahead of it.

Tests used:
Trypanosoma cruzi [1] = assay: Antimicrobial activity against Trypanosoma cruzi CL amastigotes infected in african green monkey Vero cells measured on day 3 by fluorescence assay; format: functional; conditions: 72 h, read-out: ED50 (the source's name)
Outline: (§1)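 Vero cells were gamma-irradiated (2,000 Rads), seeded at 3.4×10^4/well in RPMI with 10% FBS, and incubated overnight at 35 °C, 7% CO2. […] Compounds were given in serial dilutions (1.56–25 μM), each in quadruplicate, with benznidazole (0.39–6.25 μM) as reference. Fluorescence was read on day 3 post-infection, and IC50 was obtained by non-linear regression.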

Toxoplasma gondii [2] = assay: Antimicrobial activity against Toxoplasma gondii tachyzoites expressing red fluorescence protein infected in hTerT cells measured daily by fluorescence assay; format: functional; conditions: read-out: ED50 (the source's name)
Outline: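 Tachyzoites expressing red fluorescent protein, maintained in hTerT cells in DMEM-HG with 1% FBS, 2 mM glutamine, 1 mM pyruvate, 37 °C, 5% CO2. Confluent hTerT monolayers infected with 10^4 filtered, needle-passed tachyzoites/well. Drugs serially diluted in the same medium. Fluorescence read daily from the bottom (ex 510, em 540 nm).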

Vero [3] = assay: Cytotoxicity against african green monkey Vero cells at 25 uM; format: cell-based; conditions: chlorocebus sabaeus
Outline: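 Host-cell toxicity toward irradiated, T. cruzi-infected Vero cells was judged by visual inspection during the amastigote assay. Drugs went up to 25 μM in RPMI with 10% FBS at 35 °C, 7% CO2, over 3 days.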

[4] = Cytotoxicity against hTerT cells; format: cell-based; conditions: human
Outline: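 Toxicity toward hTerT host cells was judged by visual inspection during the tachyzoite growth assay. Cells were in DMEM-HG with 1% FBS at 37 °C, 5% CO2.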

[5] = […]; design: species or system Trypanosoma cruzi
Trypanosoma cruzi [6] = assay: Ratio of compound activity to WC-9 activity for Trypanosoma cruzi amastigotes; format: functional
Trypanosoma cruzi [7] = assay: Antimicrobial activity against Trypanosoma cruzi amastigotes; format: functional; conditions: read-out: ED50 (the source's name); outline: as §1
[8] = target: T1, Farnesyl diphosphate synthase (Toxoplasma gondii, UniProt Q197X6); assay: Inhibition of Toxoplasma gondii FPPS
T1 sequence (Q197X6 whole entry): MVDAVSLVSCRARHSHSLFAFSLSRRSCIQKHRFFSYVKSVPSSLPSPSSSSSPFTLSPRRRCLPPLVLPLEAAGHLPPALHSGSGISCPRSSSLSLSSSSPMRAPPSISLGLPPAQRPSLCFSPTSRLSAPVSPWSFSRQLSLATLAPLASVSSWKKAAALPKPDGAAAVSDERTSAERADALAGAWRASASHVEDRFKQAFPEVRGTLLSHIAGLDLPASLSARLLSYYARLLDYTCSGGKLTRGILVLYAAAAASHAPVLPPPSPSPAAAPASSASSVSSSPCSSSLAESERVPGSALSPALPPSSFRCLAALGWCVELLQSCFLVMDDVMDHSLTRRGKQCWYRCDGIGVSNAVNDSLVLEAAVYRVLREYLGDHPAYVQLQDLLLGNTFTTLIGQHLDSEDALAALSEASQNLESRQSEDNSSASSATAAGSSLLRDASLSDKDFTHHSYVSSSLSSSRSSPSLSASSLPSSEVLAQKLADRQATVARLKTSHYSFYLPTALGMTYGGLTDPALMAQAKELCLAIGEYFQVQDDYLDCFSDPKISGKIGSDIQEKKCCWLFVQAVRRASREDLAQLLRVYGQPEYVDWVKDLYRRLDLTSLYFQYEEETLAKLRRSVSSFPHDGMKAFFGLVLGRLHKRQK

Trypanosoma cruzi [9] = assay: Antimicrobial activity against Trypanosoma cruzi; format: functional; conditions: read-out: ED50 (the source's name)
Toxoplasma gondii [10] = assay: Antimicrobial activity against Toxoplasma gondii tachyzoites expressing red fluorescence protein infected in hTerT cells at 10 uM measured daily by fluorescence assay; format: functional
Trypanosoma cruzi [11] = assay: Antimicrobial activity against Trypanosoma cruzi CL amastigotes infected in african green monkey Vero cells at 10 uM measured on day 3 by fluorescence assay; format: functional; conditions: 72 h
Outline: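 Vero host cells, gamma-irradiated (2,000 Rads), seeded at 3.4×10^4/well in RPMI with 10% FBS and incubated overnight at 35 °C, 7% CO2. […] Compounds were added in RPMI, in quadruplicate, with no-parasite background and no-drug controls. Fluorescence was read at day 3 post-infection.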

Vero [12] = assay: Cytotoxicity against african green monkey Vero cells at 10 uM; format: cell-based; conditions: chlorocebus sabaeus

SMILES: CCCCCCCNCC(O)(P(=O)(O)O)P(=O)(O)O
EC50 (Trypanosoma cruzi [1]): > 20 µM | EC50 (Toxoplasma gondii [2]): ≥ 10 µM | Activity (Vero [3]): Non-toxic | Activity [4]: Non-toxic | IC50 [5]: > 10 µM

EC50 (Trypanosoma cruzi [7]): 0.84 µM
SMILES: CCCCCCNCC(P(=O)(O)O)P(=O)(O)O
Ratio (Trypanosoma cruzi [6]): 15

SMILES: CCCCCCCCC(F)(P(=O)(O)O)P(=O)(O)O
IC50 [8]: 0.035 µM

EC50 (Trypanosoma cruzi [9]): 0.67 µM
SMILES: CCCCCCCCCCCCNCC(P(=O)(O)O)P(=O)(O)O

SMILES: CCCCCCCCCCNCC(O)(P(=O)(O)O)P(=O)(O)O
inhibition at 10 µM (Toxoplasma gondii [10]): 14.9% | inhibition at 10 µM (Trypanosoma cruzi [11]): 42% | Activity (Vero [3]): Non-toxic | Activity [4]: Non-toxic | IC50 [5]: > 10 µM | IC50 [8]: 0.125 µM

SMILES: CCCCCCCCNCC(O)(P(=O)(O)O)P(=O)(O)O
inhibition at 10 µM (Trypanosoma cruzi [11]): 46% | EC50 (Toxoplasma gondii [2]): 2 µM | Activity (Vero [3]): Non-toxic | Activity [4]: Non-toxic | IC50 [5]: > 10 µM | Activity (Vero [12]): Toxic | IC50 [8]: 0.039 µM

SMILES: CCCCCCNCC(O)(P(=O)(O)O)P(=O)(O)O
EC50 (Trypanosoma cruzi [1]): > 20 µM | EC50 (Toxoplasma gondii [2]): 4.68 µM | Activity (Vero [3]): Non-toxic | Activity [4]: Non-toxic | IC50 [5]: > 10 µM | IC50 [8]: 0.051 µM

EC50 (Trypanosoma cruzi [9]): 2.77 µM | EC50 (Trypanosoma cruzi [1]): 1.44 µM
SMILES: O=C(Cn1ccnc1[N+](=O)[O-])NCc1ccccc1 [BENZNIDAZOLE]

SMILES: CCCCCCCCCC(F)(P(=O)(O)O)P(=O)(O)O
IC50 [8]: 0.06 µM

SMILES: CCCCCNCC(O)(P(=O)(O)O)P(=O)(O)O
EC50 (Trypanosoma cruzi [1]): > 20 µM | EC50 (Toxoplasma gondii [2]): > 10 µM | Activity (Vero [3]): Non-toxic | Activity [4]: Non-toxic | IC50 [5]: > 10 µM | IC50 [8]: 0.067 µM

SMILES: O=P(O)(O)C(O)(Cc1cccnc1)P(=O)(O)O [RISEDRONIC ACID]
EC50 (Toxoplasma gondii [2]): 2.4 µM
